Published values from different studies.
Target: Calcium/calmodulin-dependent protein kinase type II subunit beta (CAMK2B, Homo sapiens, UniProt Q13554)

COc1cc2ncnc(Nc3ccc(Oc4ccccc4)c(C)c3C)c2cc1OC
inhibition (enzyme activity, inhibitor; 1 µM): 12%

CCCCNc1ncc2c(-c3ccc(F)cc3)nn(C[C@H]3CC[C@H](N)CC3)c2n1
inhibition (target engagement in cells, inhibitor, chemoproteomics; 20 mM): 29%

COc1cc(-c2cc(-c3ccc(N4CCNCC4)cc3)cnc2C)cc(OC)c1OC
inhibition (enzyme activity, inhibitor; 1 µM): 1%

CC(C)c1ccc(NC(=O)c2cccs2)c(-c2nc3ccccc3[nH]c2=O)c1
activity vs control (enzyme activity, inhibitor; 1 µM): 108%

CCN(CC)CCNC(=O)c1c(C)[nH]c(/C=C2\C(=O)Nc3ccc(Cl)cc32)c1C
remaining activity (enzyme activity, inhibitor; 0.5 µM): 27.3%

CC/C(=N\NC(=O)NCc1cccc(O)c1)c1ccc(O)c(C)c1O
inhibition (enzyme activity, inhibitor; 0.1 µM): -4%

Cc1cc(-n2nc(Cc3cc(F)cc(C(F)(F)F)c3)nc2C)ccc1C(N)=O
remaining binding (cell-free assay, competition with immobilised ligand; 1 µM): 100%

O=c1c2ccccc2[nH]c(=S)n1CCN1CCC(=C(c2ccc(F)cc2)c2ccc(F)cc2)CC1
remaining activity (enzyme activity, inhibitor; 0.5 µM): 102%

O=C(Nc1ccc(Oc2ccc(F)cc2)cc1)N1CCc2ncccc2[C@H]1c1ccc(F)cc1
remaining binding (cell-free assay, competition with immobilised ligand; 1 µM): 100%

O=c1cc(-c2cccc3c2Sc2ccccc2S3)oc(N2CCOCC2)c1
remaining activity (enzyme activity, inhibitor; 0.5 µM): 106%

Cc1ncc([N+](=O)[O-])n1C(=NO)c1ccccc1C(F)(F)F
inhibition (enzyme activity, inhibitor; 10 µM): 13.6%

Cc1ccc(NC(=O)c2ccc(C)c(C(F)(F)F)c2)cc1C#Cc1nn(C2CCC(O)CC2)c2ncnc(N)c12 (stereo not drawn)
remaining signal (cell-free assay; 10 µM): 85%

CCN(CC)CCNC(=O)c1c(C)[nH]c(/C=C2\C(=O)Nc3ccc(F)cc32)c1C
inhibition (enzyme activity, inhibitor; 10 µM): 91%

C[C@@H]1CN(c2cc(-c3nn(C)c4ccc(OC5(C)CC5)cc34)ncn2)C[C@H](C)O1
remaining binding (cell-free assay, competition with immobilised ligand; 1 µM): 96%

CC(C)(C)c1nc(-c2cccc(NS(=O)(=O)c3c(F)cccc3F)c2F)c(-c2ccnc(N)n2)s1
remaining activity (enzyme activity, inhibitor, radiometric; 1 µM): 78%

CCCCN(CCCC)C(=O)CN1C[C@H](c2cc(OC)c3c(c2)OCO3)[C@@H](C(=O)O)[C@@H]1CC(C)(C)CCC
remaining binding (cell-free assay, competition with immobilised ligand; 1 µM): 100%

CCN(CC)c1ccc(C2=NNC(=O)CC2C)cc1[N+](=O)[O-] (stereo not drawn)
remaining activity (enzyme activity, inhibitor; 10 µM): 96%

O=C1NC(c2ccccn2)Sc2ccccc21 (stereo not drawn)
remaining binding (cell-free assay, competition with immobilised ligand; 1 µM): 100%

Nc1ncnc2occ(-c3ccc(NC(=O)Nc4cc(C(F)(F)F)ccc4F)cc3)c12
remaining activity (enzyme activity, inhibitor; 20 µM): 95%

Cc1ccc(-n2nc(C(C)(C)C)cc2NC(=O)Nc2ccc(OCCN3CCOCC3)c3ccccc23)cc1
inhibition (enzyme activity, inhibitor; 10 µM): 22%

COc1ccc2c(c1)O[C@H](c1ccc(OC)c(OC)c1)C[C@@H]2NC(=O)C1(c2ccc3c(c2)OC(F)(F)O3)CC1
remaining binding (cell-free assay, competition with immobilised ligand; 1 µM): 88%

Cc1ccc(Nc2nccc(N(C)c3ccc4c(C)n(C)nc4c3)n2)cc1S(N)(=O)=O
inhibition (enzyme activity, inhibitor; 0.3 µM): 15%

Nc1c(C(=O)NCc2ccc(C(=O)NCCCC3CCCCC3)cc2)cnn1-c1ccccc1
remaining binding (cell-free assay, competition with immobilised ligand; 0.1 µM): 100%

CS(=O)(=O)CCNCc1ccc(-c2ccc3ncnc(Nc4ccc(OCc5cccc(F)c5)c(Cl)c4)c3c2)o1
remaining signal (cell-free assay; 0.5 µM): 93.8%

CNC(=O)c1cc(Oc2ccc(NC(=O)Nc3ccc(Cl)c(C(F)(F)F)c3)cc2)ccn1
inhibition (enzyme activity, inhibitor; 10 µM): 50%

Cc1sc(C(=O)NC2COC2)cc1-n1cc(NC(=O)Nc2c(F)cccc2Cl)cn1
remaining activity (enzyme activity, inhibitor; 10 µM): 100%

O=C1NC(=O)c2cc(Nc3ccc(F)cc3)c(Nc3ccc(F)cc3)cc21
remaining signal (cell-free assay; 0.5 µM): 98.7%

O=C(NC[C@@H]1[C@H]2CN(C(=O)OCc3cc(C(F)(F)F)cc(C(F)(F)F)c3)C[C@@H]12)c1ccc2[nH]nnc2c1
remaining binding (cell-free assay, competition with immobilised ligand; 1 µM): 100%

O=C1Nc2ccc(Cl)cc2C1=Cc1cc(Cl)c(O)c(Cl)c1
remaining signal (cell-free assay; 0.5 µM): 92%

CN1CC(Oc2cnc(C#N)cc2-c2ccn3nc(NC(=O)C4CC4)cc3c2)C1
inhibition (enzyme activity, inhibitor; 1 µM): -1%
